Compounds with a hit are over-represented: about 3.5% of the library has one in this group of screens.
MrgX1 antag: antagonists of human MrgX1 receptor; 310,000 tested, 1.3% active; MRGX1-HEK293 calcium flux, Fluo-4, BAM8-22 antagonism; stronger effect = lower value; B-score at 10 µM; AID 588676;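 active means calcium-response B-score plate-corrected more than 3 library SD below zero, starting fluorescence within 5 deviations, no agonist response on first addition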;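 further: peak minus trough fluorescence over baseline after final BAM8-22 challenge near maximal dose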
Target sequence (Q96LB2 whole entry, looked up): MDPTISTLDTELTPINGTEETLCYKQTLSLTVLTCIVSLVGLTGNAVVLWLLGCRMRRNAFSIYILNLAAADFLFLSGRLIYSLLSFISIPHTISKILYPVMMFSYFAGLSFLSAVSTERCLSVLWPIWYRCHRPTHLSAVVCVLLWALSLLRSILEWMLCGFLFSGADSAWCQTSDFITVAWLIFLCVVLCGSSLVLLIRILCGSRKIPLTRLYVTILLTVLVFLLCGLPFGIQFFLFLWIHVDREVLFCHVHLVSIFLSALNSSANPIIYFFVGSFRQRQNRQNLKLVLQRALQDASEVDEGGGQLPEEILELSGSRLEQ
MrgX1 allo act: allosterically activates human MrgX1 receptor signaling; MrgX1-HEK293, Fluo-4 calcium flux, FDSS; stronger effect = higher value; B-score at 10 µM; 310,000 tested, 0.63% active; AID 588675;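 active means plate-corrected calcium response at least 3 library SD above typical, normal starting fluorescence, not activating the receptor alone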;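 further: compound read alongside a low EC10 to EC30 dose of BAM8-22 agonist; peak minus trough fluorescence over baseline measured at the second addition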
MrgX1 agonist: agonists of human MrgX1 receptor; B-score at 10 µM; 310,000 tested, 0.44% active; MrgX1-HEK293 cells, Fluo-4 calcium fluorescence, agonist mode; stronger effect = higher value; Q96LB2;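 active means calcium response B-score plate-corrected fluorescence ratio at least 3 library SD, with starting fluorescence B-score inside 5 SD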
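System: HEK293 cells stably expressing human MrgX1 receptor; Dosing: test compound in the initial addition of three; Schedule: overnight plating, then 30 min 37 °C plus 30 min room-temperature dye loading; Detection: kinetic calcium dye fluorescence, Fluo-4 NW; Controls: per-plate positive and negative controls for Z′ factor.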
RGS4 inh: inhibitors of human RGS4; P49798; HEK293 M3R/RGS4 inducible, Fluo-4 calcium flux; stronger effect = higher value; triggered by carbachol at its EC20; B-score at 10 µM; 310,000 tested, 0.45% active;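 active means B-score, a plate-corrected calcium signal, over three deviations above library mean, with baseline fluorescence within five deviations of library mean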;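 further: RGS4 expression induced by doxycycline in cells with stable M3 receptor; B-score is computed from the integrated fluorescence ratio over baseline after carbachol; higher B-score means a larger calcium signal and so more RGS4 inhibition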
Target sequence (P49798 whole entry, looked up): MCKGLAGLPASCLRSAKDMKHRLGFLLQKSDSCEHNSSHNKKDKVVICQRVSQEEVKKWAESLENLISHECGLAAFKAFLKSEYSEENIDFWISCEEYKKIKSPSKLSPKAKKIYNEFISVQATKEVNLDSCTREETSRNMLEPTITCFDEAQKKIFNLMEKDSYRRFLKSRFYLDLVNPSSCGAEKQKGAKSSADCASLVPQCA
RGS4 act: potentiators or activators of RGS4; AID 463111; B-score at 10 µM; 310,000 tested, 0.92% active; HEK293 M3R/inducible RGS4, carbachol calcium flux Fluo4; stronger effect = lower value;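 active means B-score of the integrated calcium signal more than 4 SD below the library mean, with starting fluorescence not abnormally high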;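 further: negative B-score means reduced calcium response which marks RGS4 activation or potentiation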
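Assay system: HEK293 FlpIn-TREx cells, stable M3R, doxycycline-inducible RGS4 / Probe or stimulus: carbachol, ECmax concentration / Times: overnight RGS4 induction, 30 min dye load 37 °C, 20 min compound RT / Signal: kinetic calcium fluorescence imaging with Fluo4-AM dye, 2 µM / Measure: Agonist-evoked peak-minus-minimum fluorescence over baseline, integrated ratio, B score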
MrgX1 ant reconf: human MrgX1 receptor antagonism, re-confirmation screen; shares compounds with MrgX1 antag; MrgX1-HEK293, BAM8-22 calcium flux, Fluo-4; stronger effect = lower value; remaining BAM8-22 calcium response % of control (stronger effect = lower value), % at 10 µM; 2,300 tested, 19% active; AID 602420;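 active means remaining agonist calcium response no higher than 100% minus 3 SD of agonist-only control wells, with starting fluorescence near control levels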;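 further: agonist BAM8-22 given at a near maximal EC90 to ECmax level; peak minus minimum fluorescence divided by baseline after agonist addition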
HEK293 Ca flux: activity in parental HEK293 cells lacking MrgX1. fluorescence ratio F(max-min)/F0 at 10 µM. Fluo-4 calcium fluorescence, FDSS. 4,000 tested, 2% active. shares compounds with MrgX1 antag;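 active means duplicate-averaged calcium fluorescence ratio at least three times the standard deviation of buffer wells, a nonspecific response in parental cells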
HEK293 Ca counter: activity in parental HEK293 cells without MrgX1; shares compounds with MrgX1 antag; parental HEK293 calcium flux, Fluo-4 fluorescence ratio; stronger effect = higher value; fluorescence ratio F(max-min)/F0 at 10 µM; 4,000 tested, 0.4% active; AID 624114;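 active means calcium fluorescence ratio, averaged over duplicates, at least 3 SD of the buffer-well ratio, meaning a nonspecific response in receptor-free cells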;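 further: untransfected parental HEK293 lacking MrgX1 used as counterscreen for MrgX1 allosteric activators; fluorescence change taken during the second addition on a kinetic imager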
HEK293 Ca cntr2: activity in parental HEK293 cells lacking MrgX1 receptor. 4,000 tested, 8.7% active. fluorescence ratio F(max-min)/F0 at 10 µM. shares compounds with MrgX1 antag. Fluo-4 calcium fluorescence (FDSS); stronger effect = higher value. AID 624115;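 active means calcium fluorescence ratio at least three times the spread of buffer wells, meaning a non-specific response in parental cells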
* marks the source's active call; other numbers are inactive results.

Results for CCN=C1SC(C(=O)Nc2cc(Cl)cc(Cl)c2)CC(=O)N1CC (stereo not given) ?
MrgX1 antag: -5.3*; MrgX1 allo act: inactive; MrgX1 agonist: inactive; RGS4 inh: inactive; RGS4 act: inactive; MrgX1 ant reconf: inactive; HEK293 Ca flux: inactive; HEK293 Ca counter: inactive; HEK293 Ca cntr2: inactive

What do the screens show for `COc1ccc(-c2c(C3=CCCCC3)oc3ccc(-c4ccc5c(c4)OCO5)cc23)cn1`?
MrgX1 antag: inactive; MrgX1 allo act: inactive; MrgX1 agonist: inactive; RGS4 inh: inactive; RGS4 act: inactive

What do the screens show for `CC1=CC(=O)c2ccccc2C1=O`?
MrgX1 antag: inactive; MrgX1 allo act: inactive; MrgX1 agonist: inactive; RGS4 inh: inactive; RGS4 act: inactive

What do the screens show for `COc1cc(C(=O)OCn2nnc3ccccc3c2=O)cc(OC)c1OC`?
MrgX1 antag: inactive; MrgX1 allo act: inactive; MrgX1 agonist: inactive; RGS4 inh: inactive; RGS4 act: inactive

What do the screens show for `O=C(O)CC(NC(=O)OCc1ccccc1)c1ccccc1` (stereo not given)?
MrgX1 antag: inactive; MrgX1 allo act: inactive; MrgX1 agonist: inactive; RGS4 inh: inactive; RGS4 act: inactive

Results for COC(=O)C1=C(C)NC(=O)CC1c1ccc(F)c(Br)c1 (stereo not given) ?
MrgX1 antag: -4.6*; MrgX1 allo act: inactive; MrgX1 agonist: inactive; RGS4 inh: inactive; RGS4 act: inactive; MrgX1 ant reconf: inactive; HEK293 Ca flux: inactive; HEK293 Ca counter: inactive; HEK293 Ca cntr2: inactive

What do the screens show for `Cc1ccc(NC(=O)Cc2ccc(-c3ccccc3)cc2)nc1`?
MrgX1 antag: -8.1*; MrgX1 allo act: inactive; MrgX1 agonist: inactive; RGS4 inh: inactive; RGS4 act: inactive; MrgX1 ant reconf: inactive; HEK293 Ca flux: inactive; HEK293 Ca counter: inactive; HEK293 Ca cntr2: inactive

Results for CS(=O)(=O)N1CCC(C(=O)Nc2cc(Cl)cc(Cl)c2)CC1 ?
MrgX1 antag: inactive; MrgX1 allo act: inactive; MrgX1 agonist: inactive; RGS4 inh: inactive; RGS4 act: inactive

What do the screens show for `O=C(CC1C(=O)NCCN1Cc1ccc(F)cc1)NCCN1CCCc2ccccc21` (stereo not given)?
MrgX1 antag: inactive; MrgX1 allo act: inactive; MrgX1 agonist: inactive; RGS4 inh: inactive; RGS4 act: inactive

What do the screens show for `COc1ccc(-c2[nH]ncc2CN2CCN(c3ccc(F)cc3)CC2)cc1`?
MrgX1 antag: inactive; MrgX1 allo act: inactive; MrgX1 agonist: inactive; RGS4 inh: inactive; RGS4 act: inactive

What do the screens show for `Cc1cccc(C)c1NC(=S)N(CCCN1CCOCC1)Cc1cccnc1`?
MrgX1 antag: -4.9*; MrgX1 allo act: inactive; MrgX1 agonist: inactive; RGS4 inh: inactive; RGS4 act: inactive; MrgX1 ant reconf: inactive; HEK293 Ca flux: inactive; HEK293 Ca counter: inactive; HEK293 Ca cntr2: inactive

Results for COc1ccc(Nc2oc(-c3ccc(OC)cc3)nc2C#N)cc1 ?
MrgX1 antag: -5.8*; MrgX1 allo act: inactive; MrgX1 agonist: inactive; RGS4 inh: inactive; RGS4 act: inactive; MrgX1 ant reconf: inactive; HEK293 Ca flux: inactive; HEK293 Ca counter: inactive; HEK293 Ca cntr2: inactive

Results for Cc1ccc(NC(=O)CSc2nnc(C)n2CC2CCCO2)cc1 (stereo not given) ?
MrgX1 antag: inactive; MrgX1 allo act: inactive; MrgX1 agonist: inactive; RGS4 inh: inactive; RGS4 act: inactive

How did Cc1ccc(-c2csc(N(CC3CCCO3)C(=O)c3ccco3)n2)cc1 (stereo not given) do in these assays?
MrgX1 antag: -4.7*; MrgX1 allo act: inactive; MrgX1 agonist: inactive; RGS4 inh: inactive; RGS4 act: inactive; MrgX1 ant reconf: inactive; HEK293 Ca flux: inactive; HEK293 Ca counter: inactive; HEK293 Ca cntr2: inactive

What do the screens show for `CCOC(=O)C1CCCN(S(=O)(=O)c2nc3nc(C)cc(C)n3n2)C1` (stereo not given)?
MrgX1 antag: -5.8*; MrgX1 allo act: inactive; MrgX1 agonist: inactive; RGS4 inh: inactive; RGS4 act: inactive; MrgX1 ant reconf: inactive; HEK293 Ca flux: inactive; HEK293 Ca counter: inactive; HEK293 Ca cntr2: inactive

What do the screens show for `COc1ccc(-c2nc3ccccc3c(=O)n2CCOc2c(C)cccc2C)cc1`?
MrgX1 antag: -4.6*; MrgX1 allo act: inactive; MrgX1 agonist: inactive; RGS4 inh: inactive; RGS4 act: inactive; MrgX1 ant reconf: inactive; HEK293 Ca flux: 0.2*; HEK293 Ca counter: inactive; HEK293 Ca cntr2: inactive

What do the screens show for `COc1ccccc1/C=C/c1onc(C)c1S(=O)(=O)N1CCC(C(=O)NC(C)C)CC1`?
MrgX1 antag: -5.5*; MrgX1 allo act: inactive; MrgX1 agonist: inactive; RGS4 inh: inactive; RGS4 act: inactive; MrgX1 ant reconf: inactive; HEK293 Ca flux: inactive; HEK293 Ca counter: inactive; HEK293 Ca cntr2: inactive

Results for NC(=O)C1CCN(c2cc(Cl)nc(N)n2)CC1 ?
MrgX1 antag: inactive; MrgX1 allo act: inactive; MrgX1 agonist: inactive; RGS4 inh: inactive; RGS4 act: inactive

What do the screens show for `c1csc(-c2nnc3ccccn23)c1`?
MrgX1 antag: inactive; MrgX1 allo act: inactive; MrgX1 agonist: inactive; RGS4 inh: inactive; RGS4 act: inactive

What do the screens show for `CC(=O)Nc1cccc(-c2cc(C)c3cc4c(cc3n2)OCO4)c1`?
RGS4 inh: inactive; RGS4 act: inactive

What do the screens show for `Cc1ccc(N=Cc2cc3c(cc2O)OC(N)=C(C#N)C3c2ccccc2)cc1` (stereo not given)?
MrgX1 antag: -9.8*; MrgX1 allo act: inactive; MrgX1 agonist: inactive; RGS4 inh: inactive; RGS4 act: inactive; MrgX1 ant reconf: 80%*; HEK293 Ca flux: inactive; HEK293 Ca counter: inactive; HEK293 Ca cntr2: inactive

What do the screens show for `NS(=O)(=O)c1cccc(NC(=O)Nc2ccc(Cl)cc2)c1`?
MrgX1 antag: -6.3*; MrgX1 allo act: inactive; MrgX1 agonist: inactive; RGS4 inh: inactive; RGS4 act: inactive; MrgX1 ant reconf: 83%*; HEK293 Ca flux: inactive; HEK293 Ca counter: inactive; HEK293 Ca cntr2: inactive
